Experimental data reported in ChEMBL document CHEMBL1131328 (J Med Chem, 1998).

Assays:
Rattus norvegicus [1] = experiment: Percent decrease in serum cholesterol relative to OVX controls, at 1.0 mg/Kg compound dose; format: functional
Method in brief: (§1)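 Ovariectomized rats were dosed daily for 4 days, and serum cholesterol was measured. Values are mean percent decrease relative to OVX controls ± SEM, n ≥ 5 per group, with significance at p ≤ 0.05. ED50 is the dose reducing serum cholesterol by 50% relative to OVX controls.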

Rattus norvegicus [2] = experiment: Minimally effective dose(MED) (mg/kg body weight) at which a significant increase in EPO activity was observed in rats; format: functional; conditions: read-out: MED
Method in brief: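 Uterine eosinophil peroxidase (EPO) activity was measured in the 4-day ovariectomized rat assay. […] Activity at the MED is given as Vmax ± standard error.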

Rattus norvegicus [3] = experiment: Percent decrease in serum cholesterol relative to OVX controls, at 0.01 mg/Kg compound dose; format: functional; method in brief: as §1
[4] = molecular target: T1, Estrogen receptor (Rattus norvegicus) (UniProt P06211+Q62986)
Rattus norvegicus [5] = organism: Rattus norvegicus; experiment: Dose required to reduce serum cholesterol by 50% relative to ovariectomized (OVX) controls; format: functional; method in brief: as §1
MCF7 [6] = experiment: Inhibition of estrogen-stimulated MCF-7 cell proliferation; format: functional, cell-based; conditions: Homo sapiens
Method in brief: (§2)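 MCF-7 breast tumor cells were stimulated to proliferate with 10⁻¹¹ M 17β-estradiol, with test compound added to measure inhibition of that proliferation. IC50 was derived from the inhibition.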

[7] = molecular target: T1, Estrogen receptor (Rattus norvegicus); experiment: Minimally effective dose(MED) (mg/kg body weight) at which a statistically significant (p<= 0.05) increase in uterine weight/body weight was observed.; format: functional, organism-based
Method in brief: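 A 4-day ovariectomized rat assay with daily dosing. Uterine weight/body weight was compared with OVX controls. The MED is the lowest dose (mg/kg) giving a significant increase (p ≤ 0.05). Activity at the MED is given as percent increase over OVX controls ± standard error.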

MCF7 [8] = experiment: Inhibition of estrogen-stimulated MCF-7 cell proliferation; not active; format: functional, cell-based, Homo sapiens; method in brief: as §2

| MED [4] [mg/kg] | IC50 (MCF7 [6]) [nM] | IC50 (MCF7 [8]) | SMILES | Decrease (Rattus norvegicus [1]) [%] | minimal effective dose (Rattus norvegicus [2]) [mg/kg] | Decrease (Rattus norvegicus [3]) [%] | ED50 (Rattus norvegicus [5]) [mg/kg] | MED [7] [mg/kg] |
| --- | --- | --- | --- | --- | --- | --- | --- | --- |
| 0.1 | 2 |  | CN(C)CCOc1ccc(C2Oc3cc(O)ccc3-c3sc4cc(O)ccc4c32)cc1 (configuration not stated) | 54.7 | 0.1 | 40.1 | 0.5 |  |
|  |  |  | CC/C(=C(\c1ccccc1)c1ccc(OCCN(C)C)cc1)c1ccccc1 [TAMOXIFEN] | 71.1 | 0.1 | 39.2 | 0.2 |  |
| > 10 | 0.7 |  | Oc1ccc2c(c1)OC(c1ccc(OCCN3CCCCC3)cc1)c1c-2oc2cc(O)ccc12 (configuration not stated) |  | > 10 | 17.4 | > 10 |  |
| 3 | 9 |  | O=C1CCCN1CCOc1ccc(C2Oc3cc(O)ccc3-c3sc4cc(O)ccc4c32)cc1 (configuration not stated) | 4.4 | > 3 | -15.2 |  |  |
|  | 0.4 |  | Oc1ccc2c(c1)OC(c1ccc(OCCN3CCCCC3)cc1)c1c-2ccc2cc(O)ccc12 (configuration not stated) | 65.7 | > 10 | 57.2 | 0.02 | > 10 |
| 0.1 | 80 |  | c1ccc2c(c1)OC(c1ccc(OCCN3CCCCC3)cc1)c1c-2sc2ccccc12 (configuration not stated) |  | > 10 | 39.8 | 0.7 |  |
|  |  | Not Active | C#C[C@]1(O)CC[C@H]2[C@@H]3CCc4cc(O)ccc4[C@H]3CC[C@@]21C [ETHINYL ESTRADIOL] |  | 0.1 | 57.1 | 0.005 |  |
| 0.1 | 8 |  | CCN(CC)CCOc1ccc(C2Oc3cc(O)ccc3-c3sc4cc(O)ccc4c32)cc1 (configuration not stated) | 38.7 | 0.1 | 20.6 | > 10 |  |
| > 10 | 20 |  | Oc1ccc2c(c1)OC(c1ccc(OCCN3CCCCC3)cc1)c1c-2sc2ccccc12 (configuration not stated) | 53.7 | > 10 | 46.5 | 0.5 |  |
| 0.1 | 0.6 |  | Oc1ccc2c(c1)OC(c1ccc(OCCN3CCCC3)cc1)c1c-2sc2cc(O)ccc12 (configuration not stated) | 68 | > 1 | 38.5 | 0.2 |  |
| > 10 | 0.2 |  | Oc1ccc2c(c1)OC(c1ccc(OCCN3CCCCC3)cc1)c1c-2sc2cc(O)ccc12 (configuration not stated) | 47.6 | > 10 | 62.2 | 0.15 |  |
|  | […] |  | O=C(c1ccc(OCCN2CCCCC2)cc1)c1c(-c2ccc(O)cc2)sc2cc(O)ccc12 [RALOXIFENE] |  | > 10 | 44.9 | […] |  |
|  | 100 |  | COc1ccc2c(c1)OC(c1ccc(OCCN3CCCCC3)cc1)c1c-2sc2cc(OC)ccc12 (configuration not stated) |  |  |  |  |  |
| 1 | 6 |  | Oc1ccc2c(c1)OC(c1ccc(OCCN3CCOCC3)cc1)c1c-2sc2cc(O)ccc12 (configuration not stated) | 14.3 | 1 | -48.7 | > 10 |  |
| > 10 | 6 |  | Oc1ccc2c3c(sc2c1)-c1ccccc1OC3c1ccc(OCCN2CCCCC2)cc1 (configuration not stated) | 51.5 | > 10 | 25.4 | 1 |  |

| SMILES | MED [4] [mg/kg] | IC50 (MCF7 [6]) [nM] | IC50 (MCF7 [8]) | Decrease (Rattus norvegicus [1]) [%] | minimal effective dose (Rattus norvegicus [2]) [mg/kg] | Decrease (Rattus norvegicus [3]) [%] | ED50 (Rattus norvegicus [5]) [mg/kg] | MED [7] [mg/kg] |
| --- | --- | --- | --- | --- | --- | --- | --- | --- |
| CC/C(=C(\c1ccc(O)cc1)c1ccc(OCCN(C)C)cc1)c1ccccc1 |  | […] |  |  |  |  |  |  |
